Most compounds without a hit are left out; they make up all but 1.7% or so of the library.
Scp1 inh – blocks human Scp-1 phosphatase activity; hit rate 0.88% among 340,000; inhibition, % at 20 µM; Q9GZU7; Recombinant Scp1, phosphopeptide, malachite green phosphate absorbance;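 active means inhibition above about 50% at 20 µM, limit read from the data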;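 further: plate controls were DMSO wells with enzyme for no effect and wells lacking enzyme for full effect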
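assay system = SCP-1 phosphatase catalytic domain, residues 76-261 | buffer or medium = 50 mM Tris acetate pH 5.5, 0.005% Tween-20, 10 mM MgCl2 | incubation = enzyme reaction 45 min at room temperature, colour 5 min, stabilisation 30 min | signal = Phosphate-binding colour reagent, absorbance read at 630 nm | measure = % inhibition at 20 µM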
STEP block – blocks human striatal-enriched tyrosine phosphatase | P54829 | recombinant STEP, OMFP fluorogenic substrate, fluorescence | inhibition, % at 20 µM | hit rate 0.25% among 360,000 | AID 588621;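 active means inhibition at 20 µM, scaled per plate between control wells, above about 37%, limit read from the data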;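 further: 0% = DMSO with enzyme and substrate and 100% = substrate only without enzyme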
Target sequence (P54829 whole entry, looked up): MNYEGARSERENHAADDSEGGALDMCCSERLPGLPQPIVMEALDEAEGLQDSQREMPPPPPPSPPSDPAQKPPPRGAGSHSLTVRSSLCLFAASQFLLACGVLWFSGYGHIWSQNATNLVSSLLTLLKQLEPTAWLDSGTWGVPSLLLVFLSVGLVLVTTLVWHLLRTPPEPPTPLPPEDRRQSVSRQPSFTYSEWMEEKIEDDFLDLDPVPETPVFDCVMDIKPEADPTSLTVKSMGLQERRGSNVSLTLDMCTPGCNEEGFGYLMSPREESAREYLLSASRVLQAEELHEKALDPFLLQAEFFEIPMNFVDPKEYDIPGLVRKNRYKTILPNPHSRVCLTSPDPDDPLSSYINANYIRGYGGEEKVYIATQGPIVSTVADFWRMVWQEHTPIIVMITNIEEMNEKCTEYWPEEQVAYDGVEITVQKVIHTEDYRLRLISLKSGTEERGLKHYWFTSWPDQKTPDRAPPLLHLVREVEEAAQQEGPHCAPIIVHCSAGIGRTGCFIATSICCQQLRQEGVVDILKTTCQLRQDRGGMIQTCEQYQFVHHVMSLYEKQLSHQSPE
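Also added – OMFP at 25 µM · Test system – STEP tyrosine phosphatase · Technique – FITC-channel fluorescence of OMFP product · Schedule – 20 min at room temperature, dark · Evaluation – control-normalized % inhibition with plate pattern correction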
DNMT1 block – DNMT1 (human) enzyme inhibition. DNMT1 molecular beacon, Hinp1I cleavage, fluorescence. inhibition (reported as % activation of signal), % at 10 µM. hit rate 0.83% among 360,000. AID 588458; in the data active means inhibition above about 50%
LMPTP block – blocks human LMPTP phosphatase | recombinant LMPTP-A, OMFP fluorogenic substrate, fluorescence intensity | inhibition, % at 20 µM | hit rate 0.22% among 360,000;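 active means compounds that cut the enzyme signal by at least half of the control window in the single-dose screen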;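 further: plate controls were DMSO wells with enzyme plus substrate for no effect and substrate without enzyme for full effect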
Target sequence (P24666 whole entry, looked up): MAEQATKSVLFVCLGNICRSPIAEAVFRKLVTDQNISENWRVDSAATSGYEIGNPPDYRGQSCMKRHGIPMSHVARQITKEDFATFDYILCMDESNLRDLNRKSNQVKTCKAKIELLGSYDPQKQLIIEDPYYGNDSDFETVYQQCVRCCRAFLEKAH
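Assay system: LMPTP-A, protein tyrosine phosphatase of low molecular weight / Medium: pH 6.0 Bis-Tris buffer with DTT and Triton X-100 / Schedule: 50 min enzyme reaction at room temperature, protected from light / Measured by: endpoint fluorescence intensity from OMFP dephosphorylation / Read-out basis: % inhibition relative to no-enzyme and uninhibited control wells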
SUMO1 PPI mod – alters human SUMO1 binding to SIM partners; P63165; SUMO1 binding to a labelled peptide, TR-FRET, 1 h; inhibition, % at 20 µM; hit rate 0.33% among 360,000; AID 602429; in the data active means inhibition above about 37%
DNMT1 inh conf – DNMT1 inhibition confirmation, single concentration; shares compounds with DNMT1 block; DNMT1 molecular beacon HinP1I cleavage, fluorescence; inhibition, % at 10 µM; hit rate 8% among 2,300; AID 602385;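 active means average inhibition of at least 30% in the single-concentration confirmation test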
Beacon interf – beacon fluorescence artifact counter-screen. AID 602387. hit rate 1% among 2,300. activation (fluorescence interference), % at 10 µM. DNMT1 molecular beacon spectral interference counterscreen, fluorescence 485/520. shares compounds with DNMT1 block;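 active means activation of at least 30% at 10 µM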;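 further: DNMT1 catalytic domain with a HinP1I cleavage step and a FAM/dabcyl DNA beacon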
STEP inh conf – STEP (human) phosphatase inhibition, single concentration confirmation; inhibition, % at 20 µM; AID 623866; hit rate 32% among 520; recombinant STEP, OMFP fluorogenic substrate, fluorescence; shares compounds with STEP block; call rule not given here;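 further: 0% = enzyme with substrate plus DMSO and 100% = substrate without enzyme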
An asterisk follows results filed as active; / = no result shown.

SMILES | Scp1 inh | STEP block | DNMT1 block | LMPTP block | SUMO1 PPI mod | DNMT1 inh conf | Beacon interf | others
CCc1ccc(NC(=O)c2cc(S(=O)(=O)N3CCCC3)ccc2F)cc1 | / | 2 | -1 | 1 | 4 | / | /
NC(=O)c1sc2nc3c(c(-c4ccco4)c2c1N)CCC3 | 0 | 5 | 75* | 2 | 13 | 12 | 12
Cc1nnc2sc(-c3ccc(NC(=O)c4ccc(-c5ccc(Cl)cc5Cl)o4)cc3)nn12 | 36 | 95* | 65* | 56* | 31 | 8 | 1 | STEP inh conf=60*
O=C(N/N=C/c1ccoc1)c1cccc([N+](=O)[O-])c1 | 24 | 10 | 22 | 1 | -23 | / | /
COc1ccccc1-c1csc(-n2ncc(C#N)c2N)n1 | / | 61* | 76* | 41 | 95* | 12 | 0 | STEP inh conf=19
O=C(COc1ccc(Cl)cc1Cl)Nc1ccc(C(=O)Nc2ccccc2C(=O)O)cc1 | 30 | 11 | 84* | 14 | 41* | 18 | 5
O=[N+]([O-])c1ccc(/C=N/Nc2nc(N3CCCCCC3)nc(N3CCCCCC3)n2)o1 | 12 | 2 | 66* | 4 | -6 | 0 | 1
COc1cccc(CNc2nc3cc(-c4cccc(C(F)(F)F)c4)sc3c(=O)n2C)c1 | / | 0 | -2 | 3 | -7 | / | /
CCNc1nc(NCC)n2c(SCC(=O)Nc3ccc(C)c(C)c3)nnc2n1 | 30 | 1 | 13 | 0 | 11 | / | /
C#CCOc1ccc(/C=C2/C(=O)N(c3ccc(S(N)(=O)=O)cc3)N=C2C)cc1OC | / | 7 | 39 | 24 | 26 | / | /
CCc1ccc(NC(=O)CNS(=O)(=O)c2c(C)noc2C)cc1 | -14 | -1 | 68* | 1 | 10 | 3 | 1
CNC(=O)CCCCC(=O)N/N=C/c1ccc(Cl)cc1Cl | 2 | -1 | 1 | 0 | -5 | / | /
COc1cccc(/C=N/Nc2ncnc3c2[nH]c2ccc(C)cc23)c1OC | 20 | 77* | 60* | 26 | 90* | 1 | -3 | STEP inh conf=4
CC(=O)Nc1ccc(NC(=O)CSc2ncc(C(=O)Nc3ccccc3)c(=O)n2C)cc1 | -4 | 2 | 0 | 0 | -20 | / | /
COc1cc2[nH]c(C)c(-c3ccccc3)c(=O)c2cc1Cl | / | / | / | -1 | -69 | / | /
Cc1ccc2nc(NC(=O)/C=C/c3ccc4c(c3)OCO4)sc2c1 | 6 | 10 | 56* | 8 | -1 | 2 | -4
Fc1ccccc1CN1CCC(Cc2ccccc2)CC1 | 6 | 0 | 70* | -2 | 0 | 5 | 5
COc1ccc(CCn2c(C3CCCCC3)nc3c(c(=O)c4ccccc4n3C)c2=O)cc1OC | 10 | 14 | 63* | 24 | 41* | -2 | 2
CCN(CC)CCCn1c(=S)[nH]c2ncccc2c1=O | -6 | 4 | 10 | -1 | 2 | / | /
CC(=O)OC[C@@H]1CN(Cc2ccccc2)C[C@H](n2cnc3c(NCc4ccc(F)cc4)ncnc32)O1 | / | 0 | -8 | 0 | 3 | / | /
O=C(Nc1nnc([C@@H]2O[C@H](CO)[C@@H](O)[C@H]2O)s1)Nc1ccccc1C(F)(F)F | / | 1 | 3 | 1 | 4 | / | /
CSCCC(NC(=O)COc1ccccc1)C(=O)N(C)Cc1c(F)cccc1Cl (centres undefined) | / | -3 | 83* | -1 | 0 | 3 | 4
CC(=O)Nc1ccc(NC(=O)c2ccco2)cc1 | -18 | 0 | 1 | 0 | -1 | / | /
O=[N+]([O-])c1cccc2c(S(=O)(=O)N3CCCCC3)cccc12 | -6 | 3 | 0 | 1 | -34 | / | /
Cc1cccc(NC(=O)CN2C(=O)N/C(=C/c3ccc(C)s3)C2=O)c1 | 6 | -4 | 1 | 0 | -9 | / | /
SMILES | Scp1 inh | STEP block | DNMT1 block | LMPTP block | SUMO1 PPI mod | DNMT1 inh conf | Beacon interf | others
Cn1c(CCN2CCOCC2)nc2cc(NC(=O)COc3ccc([N+](=O)[O-])cc3)ccc21 | -5 | 5 | 2 | 1 | -14 | / | /
ON=C(CCc1ccccc1)c1ccccc1 | 0 | -2 | 2 | -1 | 1 | / | /
COc1ccccc1N1CCN(S(=O)(=O)c2ccc3c(c2)NC(=O)C(C)S3)CC1 (centres undefined) | -6 | 2 | -2 | 2 | 0 | / | /
C[C@@H](NC(=O)c1ncn2c1c(=O)[nH]c1ccc(Br)cc12)c1ccccc1 | / | 50* | 93* | 58* | -22 | 4 | 0 | STEP inh conf=-1
CCOC(=O)/C=c1/s/c(=C/c2ccc3cc(OC)ccc3c2)c(=O)n1CC(=O)NCc1ccc2c(c1)OCO2 | -10 | -5 | 54* | 2 | 13 | 1 | 4
CC1(C)CC(=O)C(C=NCC2CCN(C(=O)Cc3ccccc3)CC2)=C(O)C1 | 4 | 48* | 76* | 15 | 70* | 4 | 2 | STEP inh conf=0
COc1cc(Cl)ccc1NC(=S)N(CCCN1CCOCC1)Cc1cn(C)c2ccccc12 | -6 | 91* | -9 | -1 | 3 | / | / | STEP inh conf=49*
COc1ccc(N=c2ssnc2Cl)cc1 | -7 | 6 | -1 | 45 | -2 | / | /
CCOC(=O)c1cc(-c2ccc([N+](=O)[O-])cc2)nc2c1c(=O)[nH]c(=O)n2Cc1ccccc1 | -5 | 8 | 86* | 1 | 19 | 3 | 1
N#C/C(=C/c1ccc(-c2ccc([N+](=O)[O-])cc2)o1)C(=O)Nc1nc(-c2cccs2)cs1 | 5 | 3 | 87* | 11 | -25 | 1 | -3
COc1cc2c(C#N)c(N3CCCC3)nc(N)c2c(N)n1 | 0 | 18 | 99* | 29 | 56* | 3 | 4
COc1ccc(Nc2nc(=O)c3cc([N+](=O)[O-])ccc3s2)cc1 | 1 | 43* | 65* | 80* | -7 | 1 | -6 | STEP inh conf=-4
O=C(O)C(Cc1ccccc1[N+](=O)[O-])N1C(=O)c2ccccc2C1=O (centres undefined) | -2 | -3 | -2 | -2 | -3 | / | /
CCc1c(Cl)nc(N)nc1Nc1ccccc1C | -10 | -3 | 75* | 0 | -1 | 1 | 2
CCOC(=O)CC(NS(=O)(=O)c1ccc2[nH]cc(C(=O)O)c(=O)c2c1)c1ccc(OCC)c(OC)c1 (centres undefined) | 48 | 74* | 73* | 2 | 9 | 5 | -3 | STEP inh conf=25*
CCOc1ccc(OCC)c(NC(=O)CCSCCc2ccccn2)c1 | 0 | 97* | 89* | 0 | 3 | 1 | 5 | STEP inh conf=0
COC(=O)c1ccccc1S(=O)(=O)NNC(=O)c1nn(C)c(=O)c2ccccc12 | -4 | -1 | 53* | -1 | 12 | 5 | 6
CCN(CC)C(=O)c1ccccc1NC(=O)c1ccccc1C | -3 | -2 | -3 | 0 | 2 | / | /
O=C(CSc1nc(-c2ccc(F)cc2)nc2c1Cc1ccccc1O2)Nc1cccc(C(=O)O)c1 | 89* | 97* | 99* | 88* | 108* | 6 | -14 | STEP inh conf=13*

Screening results as filed in PubChem BioAssay.
